In the RNAGym collection of RNA variant scans (doi:10.1126/science.aae0568) one finds yeast fitness data, which are given here for 167 variants.

B1: tRNA (parent)
chain: GUUCCGUUGGCGUAAUGGUAACGCGUCUCCCUCCUAAGGAGAAGACUGCGGGUUCGAGUCCCGUACGGAACG

This sample holds only a part of the variants without activity. Some results are limits rather than exact numbers.

Variants of B1 are the subject of the series. Kind of series: yeast fitness relative to wild type (ratio to wild type); higher = fitter; tRNA-Arg(CCU), competitive growth, 37 C, YPD. The method in brief:
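Gene amplicons from the start population and from each of six end populations were read by 100-nucleotide paired-end sequencing. Those end populations came from pooled Saccharomyces cerevisiae strains carrying tRNA-Arg(CCU) gene variants at the native locus, competed in YPD at 37°C for 24 hours. Fitness relative to wild type was worked out from changes in genotype frequencies. Genotypes needed ≥ 100 starting reads, and estimates < 0.5 were set to 0.5.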
G12A A21C C24A A69C: the yeast fitness amounted to 0.933. U2G G48A C60G: the yeast fitness was determined as 0.541.

Take U13A A20C C46U A70U: the yeast fitness worked out at 0.589. Under G12A U26A stands 0.941; under C5G U19C U26A C55U, not above 0.5. With G9A G10A A21G A57G C66U, the yeast fitness is not above 0.5. Under G38C A40U G51A C60U stands 0.725. Consider U16A C30G A40G U54C, for which the yeast fitness is not above 0.5. Under C62G A69C stands 0.617; under C4U G12A C27G C34A C49A C66U, not above 0.5. Under C29G C30G U32C A36U stands 0.524; under C11U A37U, 0.808.

C11U U35A G38A C61A: the yeast fitness is not above 0.5. Consider G6C C66A A70U, for which the yeast fitness was 0.538. Turning to C4U U8C C29U A43U, the yeast fitness was not above 0.5. As to A20U G50A A65U, the yeast fitness was not above 0.5. In the case of C5G G9A C27G C61U, the yeast fitness was not above 0.5. For C4A U19G C31G A45C C46G, the yeast fitness amounted to 0.555. Under A36U C49G G52C stands not above 0.5; under A20U C49A, 0.708. On to C11G A37C A42G, for which the yeast fitness is not above 0.5. Take C11G U16A C22U G51C C60U G67A: the yeast fitness was not above 0.5. G44C G50A: the yeast fitness was determined as 0.861. As to U13G A42U G44A C49A, the yeast fitness amounted to 0.602. Turning to U26G G56A G67A, the yeast fitness was 0.529. In the case of G9A A37G A40U C49A A57U, the yeast fitness was not above 0.5. For C4A G18C C24U C29U C34A, the yeast fitness turned out to be 0.592. Consider C4G A15C C29G G48A, for which the yeast fitness was not above 0.5.

In the case of U3C G9C C11U C30G A43C U64C, the yeast fitness was not above 0.5. Under C30G C31G U32A C33U A65U stands not above 0.5. Take A20U A21G C31U: the yeast fitness was determined as 0.609. C30U U54A A70U: the yeast fitness was 0.572. Consider C24U C31G U64C, for which the yeast fitness amounted to 0.572. As to G25C A37G A40C C61G, the yeast fitness was not above 0.5. In the case of C27G U32C A42C G48C C55G C60U G68C, the yeast fitness was not above 0.5. Under U13C A21G A42U A57U C62U stands not above 0.5. With U7C A21U C22A C49U G50C A69U, the yeast fitness was not above 0.5.

On to U35G A57G, for which the yeast fitness is 0.698. For C4A G10C G63C A69U, the yeast fitness was not above 0.5.

Regarding U2C C30U A36C A45U G50C, the yeast fitness is not above 0.5. Under C27A A40G stands 0.843; under U3G G6A A14G G38C G41C C62G, not above 0.5; under C5U A40U, 0.833. Regarding G12A A36U G63A, the yeast fitness is not above 0.5. On to C29U C46U C66U, for which the yeast fitness came out at 0.63. As to U7C U19A C29A, the yeast fitness is not above 0.5. As for A15G G52U, the yeast fitness came out at 0.73. Regarding G10A C27G, the yeast fitness amounted to 0.551.

In the case of C29A C30G A36C G44C G51C, the yeast fitness is not above 0.5. On to A43C U47A G58C U64C, for which the yeast fitness was not above 0.5. As to C29A U32C C49A, the yeast fitness was not above 0.5. Under G41A C60G A70G stands 0.542. For U8A G23A C30G A65U, the yeast fitness amounted to 0.55.

In the case of U35A A42G, the yeast fitness turned out to be 0.681. Take C33G C62G: the yeast fitness was found to be 0.597.

Turning to U2A A14U, the yeast fitness is 0.682.

Regarding C11U C29A U54A A70C, the yeast fitness was not above 0.5. As to G12A C27G C55A C66U, the yeast fitness is not above 0.5. Regarding C4G C11U A14G C46G C55G C61G, the yeast fitness was not above 0.5. Under C34U G58C C60U C66G stands not above 0.5; under A40U A69U, 1.04. For the variant C4G A20G A43G, the yeast fitness is 0.502. For C4G U19C U47A C49U G68C, the yeast fitness was not above 0.5. With U28C C29A C31G C55A G58A, the yeast fitness was not above 0.5.

In the case of C4A U19G C31G A45C C46G G56C G63A U64C G67C, the yeast fitness was not above 0.5. Take G48A U54C: the yeast fitness amounted to 0.929.

As to C27U A42U C62U, the yeast fitness amounted to 0.559.

For the variant G48C A65G, the yeast fitness was 1.01. Consider G6A A15C C33G A36C, for which the yeast fitness was not above 0.5. Under C5G C55U G68C stands 0.506.

In the case of U3A A40G, the yeast fitness is 0.888. Turning to A20U A42C C60A, the yeast fitness is not above 0.5. For the variant C4G C11G A21U A36U G58C, the yeast fitness was not above 0.5.

Consider G23A U35G A70C, for which the yeast fitness was not above 0.5. In the case of C5A G6C A37G G52A C55G, the yeast fitness was not above 0.5. With U26C U35C C49U A57U, the yeast fitness was 0.656.

As for C34A G41A C46A, the yeast fitness is not above 0.5. C30U C55G: the yeast fitness was found to be 0.553. As for C31U G52C A57C, the yeast fitness is not above 0.5. G68C A69G: the yeast fitness came to 0.945. On to U19C A20U G67U A69U, for which the yeast fitness worked out at 0.53. Take U53G U64C: the yeast fitness is 0.669.

On to A42C A43C C49U A70C, for which the yeast fitness was found to be 0.585. Take G10A C30G C46U: the yeast fitness was not above 0.5. Under U7C G18A G50A U64A stands not above 0.5; under U7A A43C G48A A57C G68U, not above 0.5. As to C11G A36G, the yeast fitness stood at 0.692. Under C24U C61G stands 0.598; under C27U C33G A43G A45C C55A, not above 0.5; under C11U G12C C46A, not above 0.5. With G9A C49U G68C, the yeast fitness was determined as 0.657. On to C4G U7A G9C G17C G48A, for which the yeast fitness was not above 0.5. As for A15U U19C G23C C27G A45C G63C, the yeast fitness is not above 0.5. As to C11G C30A C62G G68C, the yeast fitness was not above 0.5.

Consider C5U C22A C60G, for which the yeast fitness is 0.628.

For the variant C24U C27G A65C, the yeast fitness is not above 0.5.

Turning to G10A C27A A37U G52A U54C G56C A57G, the yeast fitness was not above 0.5. Under C22G A45U C49G A65U stands not above 0.5; under G38A G48A C49G A69U, not above 0.5; under C5A G12A U35A A42G A65U, not above 0.5. With A43G A45C C49G, the yeast fitness was 0.532. Under G38A G67U stands 0.803.

As to U7A C27U U32C, the yeast fitness is 0.575. In the case of U3A G17A, the yeast fitness was 0.829. For A45G G63U, the yeast fitness turned out to be 0.732. On to A14G G68C, for which the yeast fitness is 0.78. As to C24A C31U A42C C66U, the yeast fitness was not above 0.5.

In the case of G12A G56C, the yeast fitness stood at 0.764. Regarding A20U G48C C61G C66U, the yeast fitness was determined as 0.505. Under U8C G41A stands 0.92; under U2C C66A A69C, not above 0.5; under G18C A21G C27A C30U G38A, 0.547. U2A C22A A65C: the yeast fitness is not above 0.5. Take A65G C66G: the yeast fitness came to 0.897. U8C C22A A36C G63C G67A: the yeast fitness is not above 0.5.

On to A14G C24U G51A, for which the yeast fitness was not above 0.5. Under U2A G10C C27A A37U C49A G56A stands not above 0.5; under G10C A57G A65U, not above 0.5; under C49G G52A A69U, 0.542. With A40U A43U, the yeast fitness was determined as 1.11. Take G6C A15G G51A: the yeast fitness is not above 0.5. Turning to C11G G38A C66U, the yeast fitness is not above 0.5. Regarding G9A C31A, the yeast fitness worked out at 0.862. Consider A20C G23A, for which the yeast fitness was found to be 0.788. For C4U U13C C29G G38C, the yeast fitness was not above 0.5. Take G12A U19A G52C: the yeast fitness is not above 0.5. C33G G39A C49G U54A: the yeast fitness is not above 0.5. For G10C C29U A43G U53G G63A, the yeast fitness came out at 0.527.

U3C C5U C33G C34U G38C U47A: the yeast fitness is not above 0.5. Under C5U A43U C49U C66U stands not above 0.5; under A15U C27U C49U, 0.655. For the variant A45C C55U G56A, the yeast fitness is 0.539. On to C5U U7A G39C C49U, for which the yeast fitness is not above 0.5. For the variant A15G A36U C61U A65U, the yeast fitness is not above 0.5. Under U3C C33G C60A stands not above 0.5; under A45C G51C A57G, not above 0.5; under G10A C27G G38A A42G, 0.661. For A15G G39C U54C C55U, the yeast fitness was not above 0.5.

Consider C24A G51C G52C, for which the yeast fitness is not above 0.5. For the variant U2A A14G A37U U54A, the yeast fitness was not above 0.5. Regarding C24U C29G C33U A57G, the yeast fitness is not above 0.5. In the case of C11G G50A C61U, the yeast fitness was determined as 0.566. Regarding C61G G68A, the yeast fitness came to 0.677. In the case of A20G U26C A42U, the yeast fitness was 0.715. Regarding A14U A21G A70C, the yeast fitness is 0.543. As to C5A U35G, the yeast fitness is 0.636.

Consider G10A U28C C61U C66G, for which the yeast fitness was not above 0.5. On to U2C G17A U19C G50C G56C, for which the yeast fitness was not above 0.5. Under A15C A42C C55G A70G stands 0.72. On to C49A G50U, for which the yeast fitness was 0.694. With G12A C27A C30G G68U, the yeast fitness is not above 0.5. Under U7A A21G C30G stands not above 0.5; under G41C C55U G67C, not above 0.5; under U16C A43C U54A, not above 0.5. Under U7A G23A C29A C55A stands not above 0.5. In the case of C4U G10U C24U, the yeast fitness is 0.625. In the case of C24G U28C C29G, the yeast fitness is not above 0.5.

For the variant C4U A14G C30G A36U, the yeast fitness was not above 0.5. Turning to U35C G41A A70G, the yeast fitness amounted to 0.689. Regarding C11U C60G C62U G68C, the yeast fitness came to 0.505.

On to C5G C30U U32A C61G, for which the yeast fitness was not above 0.5. With A15U C27U, the yeast fitness was 0.699. With U28A C34U A45U C62A, the yeast fitness is not above 0.5.

A15C A42C: the yeast fitness was 0.646. Under C22G C31U C66G stands 0.512. For the variant C49U C62U, the yeast fitness came to 0.869. Consider U2A U3C U26C U35A C62A, for which the yeast fitness is not above 0.5.
